The structures appear in SMILES notation. Where only a bound is given, the exact number is not on record here.

The term ED50 denotes the midpoint of the dose-response relation.

Assay [1] concerns Rattus norvegicus. Briefly: Anticonvulsant activity against maximal electroshock-induced seizures in Wistar rats following i.p. administration. To be noted: ip. It counts as functional. In outline:
(§1)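 Male Charles River Wistar rats; maximal electroshock seizure test. Compounds given as solutions or fine dispersions in water or 0.5% methyl cellulose, micronized if not fully soluble. ED50 is the dose protecting 50% against hind limb extension, calculated by Miller–Tainter. Values with a standard error used four doses, at least 12 rats each. Values without one used three doses, six rats each.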
A general note: The maximal electroshock test induces tonic seizures with an electrical stimulus.

For assay [2], the system named is Rattus norvegicus. Briefly: Anticonvulsant activity against maximal electroshock-induced seizures in Wistar rats following p.o. administration. It counts as functional. To be noted: po. The gist of the method:
as §1

`CNc1nccc2c1nnn2Cc1ccccc1C(F)(F)F.Cl` showed a median effective dose (ED50) in assay [1] of more than 25 mg/kg. In the case of `CNc1nccc2c1nnn2Cc1ccc(F)cc1.Cl`, the 50% effective dose (ED50) in assay [1] turned out to be 17 mg/kg.

On to `Cl.Nc1nccc2c1nnn2Cc1ccccc1`, for which the 50% effective dose (ED50) in assay [2] is 20 mg/kg; in assay [1], 8.7 mg/kg. In turn, `CCN(C)c1nccc2c1nnn2Cc1ccccc1F.Cl` came in with an ED50 in assay [1] of more than 25 mg/kg. With `CC(C)Nc1nccc2c1nnn2Cc1ccccc1F.Cl`, the ED50 is more than 25 mg/kg in assay [2] and 14.2 mg/kg in assay [1].

For the molecule `Cl.Fc1ccccc1Cn1nnc2c(NCC3CC3)nccc21`, it took a dose of 40 mg/kg to reach the 50% effect level in assay [1] (ED50).

Take `CNc1nccc2c1nnn2Cc1cc(F)ccc1F.Cl`: in assay [1], the median effective dose (ED50) came to 5 mg/kg. Turning to `Cl.Nc1nccc2c1nnn2Cc1ccccc1F`, the ED50 in assay [2] was determined as 11.5 mg/kg; in assay [1], 28.4 mg/kg.

As to `CNc1nccc2c1nnn2Cc1ccccc1.Cl`, the ED50 was found to be 10 mg/kg in assay [2] and 6.3 mg/kg in assay [1].

For `CCNc1nccc2c1nnn2Cc1ccccc1F.Cl`, the median effective dose (ED50) was found to be 10 mg/kg in assay [2] and 8 mg/kg in assay [1].

For the molecule `CCCNc1nccc2c1nnn2Cc1ccccc1F.Cl`, the results for the ED50 in assay [2] and in assay [1] were more than 25 mg/kg and 14.4 mg/kg, respectively. Molecule `Cl.Fc1ccccc1Cn1nnc2c(NC3CC3)nccc21` registered an ED50 in assay [1] of 5.6 mg/kg. Molecule `CNc1nccc2c1nnn2Cc1cccc(F)c1.Cl` displayed an ED50 in assay [1] of 10 mg/kg.

Turning to `CNc1nccc2c1nnn2Cc1ccccc1F.Cl`, the ED50 in assay [2] and in assay [1] was 4.6 mg/kg throughout. On to `Cl.Nc1nccc2c1nnn2Cc1cc(F)ccc1F`, for which it took a dose of 18 mg/kg to reach the 50% effect level in assay [1] (ED50).

Turning to `CNc1ncnc2c1ncn2Cc1ccccc1F` [BW-A78U], the 50% effective dose (ED50) stood at 2.5 mg/kg in assay [2] and 1.7 mg/kg in assay [1]. With `O=C1NC(=O)C(c2ccccc2)(c2ccccc2)N1` [PHENYTOIN], the ED50 in assay [2] came to 20 mg/kg; in assay [1] it was 10 mg/kg.

The values are drawn from ChEMBL document CHEMBL1128315, “1-(Fluorobenzyl)-4-amino-1H-1,2,3-triazolo[4,5-c]pyridines: synthesis and anticonvulsant activity” (1995).
